Data: ChEMBL document CHEMBL1141072, “Conformationally constrained analogues of diacylglycerol (DAG). 25. Exploration of the sn-1 and sn-2 carbonyl functionality reveals the essential role of the sn-1 carbonyl at the lipid interface in the binding of DAG-lactones to protein kinase C” (J Med Chem, 2005)

Columns and labels:
[1] = target: T1, Protein kinase C delta type (Homo sapiens, UniProt Q05655); assay: Inhibition of [3H]-PDBu binding to C1b domain of protein kinase C delta without phosphatidylserine
T1 sequence (Q05655 whole entry, the tested form may be a part): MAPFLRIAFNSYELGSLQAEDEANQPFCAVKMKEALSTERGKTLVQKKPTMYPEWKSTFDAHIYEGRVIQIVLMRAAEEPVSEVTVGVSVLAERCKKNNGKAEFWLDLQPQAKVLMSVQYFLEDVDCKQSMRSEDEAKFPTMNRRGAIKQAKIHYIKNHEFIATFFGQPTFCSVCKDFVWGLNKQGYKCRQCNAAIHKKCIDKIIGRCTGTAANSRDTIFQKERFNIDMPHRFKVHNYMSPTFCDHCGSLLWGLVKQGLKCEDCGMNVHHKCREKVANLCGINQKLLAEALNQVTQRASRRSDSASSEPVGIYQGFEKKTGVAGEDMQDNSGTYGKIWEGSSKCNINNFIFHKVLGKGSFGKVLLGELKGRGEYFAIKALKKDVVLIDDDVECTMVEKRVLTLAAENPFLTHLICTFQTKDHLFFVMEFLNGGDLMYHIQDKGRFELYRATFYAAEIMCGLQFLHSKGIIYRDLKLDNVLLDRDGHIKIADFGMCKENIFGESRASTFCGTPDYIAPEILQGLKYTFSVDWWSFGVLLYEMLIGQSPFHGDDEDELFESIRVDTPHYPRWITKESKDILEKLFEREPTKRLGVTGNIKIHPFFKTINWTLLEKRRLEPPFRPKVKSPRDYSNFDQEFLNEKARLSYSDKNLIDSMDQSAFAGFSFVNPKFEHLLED
In short: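 GST-tagged δC1b expressed in BL-21 (DE3) E. coli and purified on glutathione spin columns, purity checked by SDS-PAGE. Competition with [3H]PDBu run in 50 mM Tris-HCl pH 7.4, 4 mg/ml bovine IgG, 1 mM EGTA, no phosphatidylserine, 10 min at 18 °C. Bound ligand separated by PEG precipitation on ice and counted by scintillation. Nonspecific binding taken with 64 μM unlabeled PDBu. Ki derived.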

[2] = target: Protein kinase C alpha type (Homo sapiens, UniProt P17252); assay: Inhibition of [3H]PDBu binding to recombinant protein kinase C alpha was determined at pH 7.4, 37 degree C for 5 min
In short: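 PKCα displacement of [3H]PDBu in 50 mM Tris-HCl, 100 μg/ml phosphatidylserine, 4 mg/ml bovine IgG and 0.1 mM CaCl2, with a range of competitor concentrations. After incubation, chilled 7 min and 35% PEG added, then 10 min on ice and spun at 4 °C. Pellet bound radioactivity counted. Nonspecific binding measured with 64 μM unlabeled PDBu. Expressed as Ki.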

[3] = target: T1, Protein kinase C delta type; assay: Inhibition of [3H]PDBu binding to C1b domain of protein kinase C delta with phosphatidylserine
In short: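 δC1b domain as GST fusion, expressed in BL-21 (DE3) E. coli and spin-purified. Assay buffer 50 mM Tris-HCl pH 7.4 with 100 μg/ml phosphatidylserine, 4 mg/ml bovine IgG and 1 mM EGTA, plus [3H]PDBu and varied competitor. Incubated 10 min at 18 °C, then precipitated with PEG and pellet counted. Specific binding is total minus binding with 64 μM cold PDBu. Ki reported.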

Structure (SMILES) | Ki [1] | Ki [2] | Ki [3]
CC(C)CC(C/C=C1/COC(CO)(COC(=O)C(C)(C)C)C1)CC(C)C (stereo unspecified) | 6.62 µM | 0.622 µM | 0.219 µM
CC(C)CC(C/C=C1\CC(CO)(COC(=O)C(C)(C)C)OC1=O)CC(C)C (stereo unspecified) | 0.103 µM | 0.00325 µM | –
CC(C)CC(C/C=C1\CC(CO)(COC(=O)C(C)(C)C)OC1=S)CC(C)C (stereo unspecified) | 0.173 µM | 0.0237 µM | 0.00313 µM

The next lines start with the values.

Ki [1] | Ki [2] | Ki [3] | Structure (SMILES)
101 µM | 14.3 µM | 1.89 µM | CC(C)CC(C/C=C1\CC(CO)(COCC(C)(C)C)OC1=O)CC(C)C (stereo unspecified)
0.606 µM | 0.113 µM | 0.0206 µM | CC(C)CC(C/C=C1\CC(CO)(COC(=S)C(C)(C)C)OC1=O)CC(C)C (stereo unspecified)
– | 5.87 µM | 2.14 µM | CC(C)CC(C/C=C1/CC(CO)(COCC(C)(C)C)OC1=O)CC(C)C (stereo unspecified)
